Laboratory results from ChEMBL document CHEMBL5247578, “Effective synthesis of benzimidazoles-imidazo[1,2-a]pyrazine conjugates: A comparative study of mono-and bis-benzimidazoles for antitumor activity” (Eur J Med Chem, 2019).

Tests used:
Calf thymus DNA = assay: Binding affinity to calf thymus DNA assessed as fluorescence quenching intensity at 5 uM at temperature of 298 K by fluorescence spectroscopic method relative to control; format: nucleic-acid assay; conditions: Bos taurus
HEK293 = assay: Cytotoxicity against human HEK293 cells assessed as reduction in cell viability at 0.0000001 M incubated for 48 hrs by MTT colorimetric assay relative to control; format: toxicity, cell-based; conditions: hek293, 48 h, 0.1 µM, dose 100 nM
DU-145 = assay: Antiproliferative activity against human DU-145 cells assessed as cell growth at 0.00000001 M incubated for 48 hrs by SRB assay relative to control; format: functional; conditions: dose 10 nM, read-out: Activity
In short: (§1)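 NCI-60 five-dose screen over 10^-4–10^-8 M (10-fold dilutions). Cells grown in RPMI 1640 with 5% FBS and 2 mM L-glutamine, seeded at 5,000–40,000 cells/well and preincubated 24 h. Drug from DMSO stock, 48 h at 37 °C, 5% CO2. Adherent cells TCA-fixed and stained with 0.4% SRB; A515 read. Percent growth = (Ti−Tz)/(C−Tz)×100, or (Ti−Tz)/Tz×100 when Ti<Tz.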

SN12C [1] = assay: Antiproliferative activity against human SN12C cells assessed as cell growth at 0.00000001 M incubated for 48 hrs by SRB assay relative to control; format: functional; conditions: dose 10 nM, read-out: Activity
OVCAR-4 = assay: Antiproliferative activity against human OVCAR-4 cells assessed as cell growth at 0.00000001 M incubated for 48 hrs by SRB assay relative to control; format: functional; conditions: dose 10 nM, read-out: Activity
UACC-62 = assay: Antiproliferative activity against human UACC-62 cells assessed as cell growth at 0.00000001 M incubated for 48 hrs by SRB assay relative to control; format: functional; conditions: dose 10 nM, read-out: Activity
MDA-MB-468 = assay: Antiproliferative activity against human MDA-MB-468 cells assessed as cell growth inhibition by measuring lethal concentration incubated for 48 hrs by sulforhodamine B assay; format: functional; conditions: read-out: LC50 (the source's name)
NCI-H522 = assay: Antiproliferative activity against human NCI-H522 cells assessed as cell growth at 0.00000001 M incubated for 48 hrs by SRB assay relative to control; format: functional; conditions: dose 10 nM, read-out: Activity
SF-539 = assay: Antiproliferative activity against human SF-539 cells assessed as cell growth at 0.00000001 M incubated for 48 hrs by SRB assay relative to control; format: functional; conditions: dose 10 nM, read-out: Activity
SF-268 = assay: Antiproliferative activity against human SF-268 cells assessed as cell growth inhibition by measuring lethal concentration incubated for 48 hrs by sulforhodamine B assay; format: functional; conditions: read-out: LC50 (the source's name)
MOLT-4 = assay: Antiproliferative activity against human MOLT-4 cells assessed as cell growth inhibition by measuring lethal concentration incubated for 48 hrs by sulforhodamine B assay; format: functional; conditions: read-out: LC50 (the source's name)
MDA-MB-231 = assay: Growth inhibition against human MDA-MB-231 cells incubated for 48 hrs by sulforhodamine B assay; format: functional
MCF7 = assay: Growth inhibition against human MCF7 cells incubated for 48 hrs by sulforhodamine B assay; format: functional
UO-31 [2] = assay: Growth inhibition against human UO-31 cells incubated for 48 hrs by sulforhodamine B assay; format: functional
SN12C [3] = assay: Growth inhibition against human SN12C cells incubated for 48 hrs by sulforhodamine B assay; format: functional
SK-MEL-5 = assay: Growth inhibition against human SK-MEL-5 cells incubated for 48 hrs by sulforhodamine B assay; format: functional
Hs-578T = assay: Antiproliferative activity against human Hs-578T cells assessed as cell growth at 0.00000001 M incubated for 48 hrs by SRB assay relative to control; format: functional; conditions: dose 10 nM, read-out: Activity
In short: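 NCI-60 five-dose mode, 10^-4 to 10^-8 M in 10-fold steps. RPMI 1640, 5% FBS, 2 mM L-glutamine; 24 h preincubation, then 48 h drug exposure at 37 °C. Stocks in DMSO at 400× the top concentration, diluted in medium with gentamicin. TCA fixation, SRB staining, absorbance at 515 nm. Percent growth from time-zero (Tz), control (C) and test (Ti) readings.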

CCRF-CEM = assay: Antiproliferative activity against human CCRF-CEM cells assessed as cell growth at 0.0000001 M incubated for 48 hrs by SRB assay relative to control; format: functional; conditions: dose 100 nM, read-out: Activity; in short: as §1
COLO 205 = assay: Antiproliferative activity against human COLO 205 cells assessed as cell growth at 0.0000001 M incubated for 48 hrs by SRB assay relative to control; format: functional; conditions: dose 100 nM, read-out: Activity; in short: as §1
UO-31 [4] = assay: Antiproliferative activity against human UO-31 cells assessed as cell growth at 0.0000001 M incubated for 48 hrs by SRB assay relative to control; format: functional; conditions: dose 100 nM, read-out: Activity
SW-620 = assay: Antiproliferative activity against human SW620 cells assessed as cell growth at 0.000001 M incubated for 48 hrs by SRB assay relative to control; format: functional; conditions: read-out: Activity
M14 [5] = assay: Antiproliferative activity against human M14 cells assessed as cell growth at 0.000001 M incubated for 48 hrs by SRB assay relative to control; format: functional; conditions: read-out: Activity
IGROV-1 = assay: Antiproliferative activity against human IGROV-1 cells assessed as cell growth at 0.000001 M incubated for 48 hrs by SRB assay relative to control; format: functional; conditions: read-out: Activity
NCI/ADR-RES = assay: Antiproliferative activity against human NCI/ADR-RES cells assessed as cell growth at 0.000001 M incubated for 48 hrs by SRB assay relative to control; format: functional; conditions: read-out: Activity
NCI-H322M = assay: Antiproliferative activity against human NCI-H322M cells assessed as cell growth at 0.00001 M incubated for 48 hrs by SRB assay relative to control; format: functional; conditions: read-out: Activity
HT-29 = assay: Antiproliferative activity against human HT-29 cells assessed as cell growth at 0.00001 M incubated for 48 hrs by SRB assay relative to control; format: functional; conditions: read-out: Activity
In short: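 NCI-60 five-dose screen (10^-4 to 10^-8 M). Cells grown in RPMI 1640 with 5% FBS and 2 mM L-glutamine, plated at 5,000-40,000 cells/well and preincubated 24 h. Drug given from DMSO stock, then 48 h at 37 °C, 5% CO2. For adherent lines, cells fixed with cold TCA, SRB-stained and read at 515 nm. Percent growth taken against time-zero and untreated control.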

KM12 [6] = assay: Antiproliferative activity against human KM12 cells assessed as cell growth at 0.00001 M incubated for 48 hrs by SRB assay relative to control; format: functional; conditions: read-out: Activity
M14 [7] = assay: Antiproliferative activity against human M14 cells assessed as cell growth at 0.00001 M incubated for 48 hrs by SRB assay relative to control; format: functional; conditions: read-out: Activity
TK-10 = assay: Antiproliferative activity against human TK-10 cells assessed as cell growth at 0.00001 M incubated for 48 hrs by SRB assay relative to control; format: functional; conditions: read-out: Activity
KM12 [8] = assay: Antiproliferative activity against human KM12 cells assessed as cell growth at 0.0001 M incubated for 48 hrs by SRB assay relative to control; format: functional; conditions: read-out: Activity
SF-295 = assay: Antiproliferative activity against human SF-295 cells assessed as cell growth at 0.0001 M incubated for 48 hrs by SRB assay relative to control; format: functional; conditions: read-out: Activity
OVCAR-8 = assay: Antiproliferative activity against human OVCAR-8 cells assessed as cell growth at 0.0001 M incubated for 48 hrs by SRB assay relative to control; format: functional; conditions: read-out: Activity

Row | Structure (SMILES) | Activity (Calf thymus DNA) | Activity (HEK293) | growth at 0.01 µM (DU-145) | growth at 0.01 µM (SN12C [1]) | growth at 0.01 µM (OVCAR-4) | growth at 0.01 µM (UACC-62) | CC50 (MDA-MB-468) | growth at 0.01 µM (NCI-H522) | growth at 0.01 µM (SF-539) | CC50 (SF-268) | CC50 (MOLT-4) | GI50 (MDA-MB-231) | GI50 (MCF7) | GI50 (UO-31 [2]) | GI50 (SN12C [3]) | GI50 (SK-MEL-5) | growth at 0.01 µM (Hs-578T) | growth at 0.1 µM (CCRF-CEM) | growth at 0.1 µM (COLO 205) | growth at 0.1 µM (UO-31 [4]) | further results
1 | COc1ccc(-c2cn3ccnc3c(-c3ccc4ncn(C5CCCCC5)c4c3)n2)cc1 | 75% | 14.79% | 103% | 97% | 96% | 94% | > 100 µM | 88% | 87% | > 100 µM | > 100 µM | 2.83 µM | 0.64 µM | 1.35 µM | 2.11 µM | 0.698 µM | 106% | 107% | 102% | 88% | growth at 1 µM (SW-620): 42%; growth at 1 µM (M14 [5]): 38%; growth at 1 µM (IGROV-1): 49%; growth at 1 µM (NCI/ADR-RES): 38%; growth at 10 µM (NCI-H322M): 53%; growth at 10 µM (HT-29): -5%; growth at 10 µM (KM12 [6]): 5%; growth at 10 µM (M14 [7]): 9%; growth at 10 µM (TK-10): 13%; growth at 100 µM (KM12 [8]): 10%; growth at 100 µM (SF-295): 2%; growth at 100 µM (OVCAR-8): 8%
2 | c1ccc(Cn2cnc3ccc(-c4nc(-c5ccc6c(c5)ncn6C5CCCCC5)cn5ccnc45)cc32)cc1 | 35% | 13.6% | 99% | 102% | 94% | 92% | > 100 µM | 93% | 88% | > 100 µM | > 100 µM | 1.68 µM | 2.72 µM | 1.72 µM | 2.27 µM | 1.5 µM | 99% | 113% | 99% | 86% | growth at 1 µM (SW-620): 108%; growth at 1 µM (M14 [5]): 65%; growth at 1 µM (IGROV-1): 73%; growth at 1 µM (NCI/ADR-RES): 84%; growth at 10 µM (NCI-H322M): 8%; growth at 10 µM (HT-29): -48%; growth at 10 µM (KM12 [6]): -41%; growth at 10 µM (M14 [7]): -25%; growth at 10 µM (TK-10): 11%; growth at 100 µM (KM12 [8]): -7%; growth at 100 µM (SF-295): -38%; growth at 100 µM (OVCAR-8): -2%
